Experimental findings from ChEMBL document CHEMBL2176968, “Identification of less lipophilic riminophenazine derivatives for the treatment of drug-resistant tuberculosis” (J Med Chem, 2012) are described below.

Data set [1] relates to Mus musculus. The data set is described as follows: Toxicity in BALB/c mouse infected with multi-drug resistant Mycobacterium tuberculosis isolate 040 assessed as skin discoloration at 20 mg/kg, po qd administered 5 days per week during acute phase of infection measured after 20 days. Type of data set: organism-based. On the set-up: dose 20 mg/kg, route oral. To be noted: in vivo, 480 h. Put shortly: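 Mice were infected by aerosol and then dosed by gavage at 20 mg/kg in 0.5% CMC, 5 days per week, from day 10 to day 30. During treatment, discoloration of ears, internal organs and fat tissue was scored visually and ranked by color intensity.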

The test system of data set [2] is Mycobacterium tuberculosis. The data set is described as follows: Antitubercular activity against multi-drug resistant Mycobacterium tuberculosis isolate 040 infected in BALB/c mouse assessed as reduction in lung bacterial load at 20 mg/kg, po qd administered 5 days per week during acute phase of infection measured after 20 days relative to untreated control. In kind it is functional. A digest of the protocol:
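Infection was by aerosol, depositing 50-100 bacilli per lung. Dosing began on day 10 and ran to day 30, 5 days per week, with compound in 0.5% CMC by gavage. Groups had 5-6 treated mice and 7-10 CMC-treated controls. The day after the last dose, lung homogenates were plated on supplemented 7H11 agar in duplicate for 2-3 weeks at 37°C. Results are log10 CFU per lung; means were compared by Student's t test.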

With `COc1ncccc1Nc1cc2nc3ccccc3n(-c3ccc(OC(F)(F)F)cc3)c-2c/c1=N\C1CCC(OC)CC1` (centres undefined), the Activity result in data set [1] is “Non-toxic”. Also, in data set [2], the log10cfu is on record as 4.67.

Turning to `COc1ncccc1Nc1cc2nc3ccccc3n(-c3ccc(Cl)cc3)c-2c/c1=N\C1CCOCC1`, in data set [1], the Activity entry is reported as “Non-toxic”. For the same compound, the log10cfu in data set [2] is listed as 4.81.

Consider `COc1ncccc1Nc1cc2nc3ccccc3n(-c3ccc(Cl)cc3)c-2c/c1=N\C1CCC(OC)CC1` (centres undefined), for which, in data set [1], the Activity result was “Non-toxic”. Besides, the log10cfu in data set [2] was 4.04.

Take `COC1CCC(/N=c2\cc3n(-c4ccc(Cl)cc4)c4ccccc4nc-3cc2Nc2ccc(C)nc2)CC1` (centres undefined): the Activity result in data set [1] is “Non-toxic”. Besides, the log10cfu in data set [2] came out at 3.25.

Regarding `COc1ncccc1Nc1cc2nc3ccccc3n(-c3ccc(F)cc3)c-2c/c1=N\C(C)C`, the Activity result in data set [1] is “Toxic”. For the same compound, the log10cfu in data set [2] stood at 3.91.

Take `COc1ncccc1Nc1cc2nc3ccccc3n(-c3ccc(F)cc3)c-2c/c1=N\C1CCC(OC)CC1` (centres undefined): the Activity entry in data set [1] is reported as “Toxic”. The log10cfu in data set [2] is listed as 4.35.

Consider `CC(C)/N=c1\cc2n(-c3ccc(Cl)cc3)c3ccccc3nc-2cc1Nc1ccc(Cl)cc1` [CLOFAZIMINE], for which, in data set [1], the Activity entry was “Toxic”. Further, the log10cfu in data set [2] is 3.54.
